Experimental data from ChEMBL document CHEMBL3120161, “Antimycobacterial activity of nitrogen heterocycles derivatives: bipyridine derivatives. Part III” (Eur J Med Chem, 2014).
≈ marks a conversion by molar mass, not a printed value.

Columns and labels:
[1] = test system: Mycobacterium tuberculosis; assay: Antimycobacterial activity against Mycobacterium tuberculosis H37Rv ATCC 27294 after 7 days by microplate Alamar blue assay; assay type: functional, organism-based; details: H37Rv ATCC 27294, 168 h
Summary of the method: (§1)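 Cycle 1 HTS MABA: M. tuberculosis H37Rv ATCC 27294 in 7H12 broth, 384-well, final 1% DMSO. Ten twofold dilutions, typically 100 to 0.195 µg/mL. Amikacin controls at 0.17 and 3.20 µM; the high level serves as background for percent inhibition. 7 days at 37 °C, ~95% humidity. Fluorescence read at 535 nm excitation / 590 nm emission.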

[2] = test system: Mycobacterium tuberculosis; assay: Antimycobacterial activity against Mycobacterium tuberculosis H37Rv ATCC 27294 after 7 days by broth microdilution assay; assay type: functional; details: H37Rv ATCC 27294, 168 h; summary of the method: as §1
[3] = test system: Mycobacterium tuberculosis; assay: Antimycobacterial activity against Mycobacterium tuberculosis H37Rv ATCC 27294 at 0.16 to 0.31 ug/ml after 7 days by microplate Alamar blue assay relative to control; assay type: functional; summary of the method: as §1
[4] = test system: Mycobacterium tuberculosis; assay: Antimycobacterial activity against Mycobacterium tuberculosis H37Rv ATCC 27294 at 0.63 ug/ml after 7 days by microplate Alamar blue assay relative to control; assay type: functional; details: H37Rv ATCC 27294, 168 h; summary of the method: as §1
[5] = test system: Mycobacterium tuberculosis; assay: Antimycobacterial activity against Mycobacterium tuberculosis H37Rv ATCC 27294 at 1.25 to 5 ug/ml after 7 days by microplate Alamar blue assay relative to control; assay type: functional; summary of the method: as §1
[6] = test system: Mycobacterium tuberculosis; assay: Antimycobacterial activity against Mycobacterium tuberculosis H37Rv ATCC 27294 at 0.08 ug/ml after 7 days by microplate Alamar blue assay relative to control; assay type: functional; details: H37Rv ATCC 27294, 168 h
[7] = test system: Mycobacterium tuberculosis; assay: Antimycobacterial activity against Mycobacterium tuberculosis H37Rv ATCC 27294 at 12.5 ug/ml after 7 days by microplate Alamar blue assay relative to control; assay type: functional; details: H37Rv ATCC 27294, 168 h; summary of the method: as §1
[8] = test system: Mycobacterium tuberculosis; assay: Antimycobacterial activity against Mycobacterium tuberculosis H37Rv ATCC 27294 at 50 ug/ml after 7 days by microplate Alamar blue assay relative to control; assay type: functional; details: H37Rv ATCC 27294, 168 h; summary of the method: as §1
[9] = test system: Mycobacterium tuberculosis; assay: Antimycobacterial activity against Mycobacterium tuberculosis H37Rv ATCC 27294 at 100 ug/ml after 7 days by microplate Alamar blue assay relative to control; assay type: functional; details: H37Rv ATCC 27294, 168 h; summary of the method: as §1
[10] = test system: Mycobacterium tuberculosis; assay: Antimycobacterial activity against Mycobacterium tuberculosis H37Rv ATCC 27294 at 25 ug/ml after 7 days by microplate Alamar blue assay relative to control; assay type: functional; details: H37Rv ATCC 27294, 168 h; summary of the method: as §1
[11] = test system: Mycobacterium tuberculosis; assay: Antimycobacterial activity against Mycobacterium tuberculosis H37Rv ATCC 27294 at 1.56 ug/ml after 7 days by microplate Alamar blue assay relative to control; assay type: functional; details: H37Rv ATCC 27294, 168 h; summary of the method: as §1
[12] = test system: Mycobacterium tuberculosis; assay: Antimycobacterial activity against Mycobacterium tuberculosis H37Rv ATCC 27294 at 6.25 ug/ml after 7 days by microplate Alamar blue assay relative to control; assay type: functional; details: H37Rv ATCC 27294, 168 h; summary of the method: as §1
[13] = test system: Mycobacterium tuberculosis; assay: Antimycobacterial activity against Mycobacterium tuberculosis H37Rv ATCC 27294 at 12.5 to 50 ug/ml after 7 days by microplate Alamar blue assay relative to control; assay type: functional; summary of the method: as §1
[14] = test system: Mycobacterium tuberculosis; assay: Antimycobacterial activity against Mycobacterium tuberculosis H37Rv ATCC 27294 at 3.13 ug/ml after 7 days by microplate Alamar blue assay relative to control; assay type: functional; details: H37Rv ATCC 27294, 168 h; summary of the method: as §1
[15] = test system: Mycobacterium tuberculosis; assay: Antimycobacterial activity against Mycobacterium tuberculosis H37Rv ATCC 27294 at 0.31 ug/ml after 7 days by microplate Alamar blue assay relative to control; assay type: functional; details: H37Rv ATCC 27294, 168 h; summary of the method: as §1
[16] = test system: Mycobacterium tuberculosis; assay: […] activity against Mycobacterium tuberculosis H37Rv SRI 1345 after 16 to 21 days; assay type: functional; details: read-out: MBC99.9
Summary of the method: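 MBC, done after MIC testing in H37Rv SRI 1345: diluted aliquots from wells without macroscopic growth are plated on Middlebrook 7H10 agar and incubated 16–21 days at 37 °C. CFUs are counted. MBC is the lowest concentration giving 99.9% kill; rejection value is ≥40 colonies.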

[17] = test system: Mycobacterium tuberculosis; assay: Antimycobacterial activity against Mycobacterium tuberculosis H37Rv SRI 1345 infected in mouse J774A1 cells assessed as reduction in bacterial growth at 0.1 ug/ml after 7 days relative to control; assay type: functional, J774.A1
Summary of the method: (§2)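 Murine J774 macrophages grown in RPMI 1640 with L-glutamine and FBS at 37 °C, 5% CO2. Plated at 2.0 × 10^5 in 10% FBS, switched to 1% FBS next day. Infected 24 h later at MOI 5 for 4 h, washed, then drug added. At 0 and 7 days, cells lysed with SDS, DNase-treated and plated on 7H10 agar for CFU. Duplicates; read-out is log reduction from day 0 to day 7.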

[18] = test system: Mycobacterium tuberculosis; assay: Antimycobacterial activity against Mycobacterium tuberculosis H37Rv ATCC 27294 at 0.02 ug/ml after 7 days by microplate Alamar blue assay relative to control; assay type: functional; details: H37Rv ATCC 27294, 168 h; summary of the method: as §1
[19] = Cytotoxicity against mouse J774A1 cells assessed as cell viability at 0.01 ug/ml after 7 days by MTT assay relative to control; assay type: cell-based, J774.A1; details: read-out: Activity
Summary of the method: (§3)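 Uninfected murine J774 macrophages grown in RPMI 1640 with L-glutamine and FBS at 37 °C, 5% CO2. Cells seeded at 2.0 × 10^5 per well in 10% FBS, then switched to 1% FBS overnight. Run in parallel with the 7-day infection assay. […] Read out by MTT as percent viability.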

[20] = test system: Mycobacterium tuberculosis; assay: Antimycobacterial activity against Mycobacterium tuberculosis H37Rv SRI 1345 after 7 days by broth microdilution assay; assay type: functional; details: H37Rv SRI 1345, 168 h
[21] = test system: Mycobacterium tuberculosis; assay: Antimycobacterial activity against Mycobacterium tuberculosis H37Rv SRI 1345 at MIC after 7 days by broth microdilution assay relative to control; assay type: functional
[22] = Cytotoxicity against mouse J774A1 cells assessed as cell viability at 0.1 ug/ml after 7 days by MTT assay relative to control; assay type: cell-based, J774.A1; details: read-out: Activity; summary of the method: as §3
[23] = test system: Mycobacterium tuberculosis; assay: Antimycobacterial activity against Mycobacterium tuberculosis H37Rv SRI 1345 infected in mouse J774A1 cells assessed as reduction in bacterial growth at 1 ug/ml after 7 days relative to control; assay type: functional, J774.A1; summary of the method: as §2
[24] = Cytotoxicity against mouse J774A1 cells assessed as cell viability at 1 ug/ml after 7 days by MTT assay relative to control; assay type: cell-based, J774.A1; details: read-out: Activity; summary of the method: as §3
[25] = test system: Mycobacterium tuberculosis; assay: Antimycobacterial activity against Mycobacterium tuberculosis H37Rv SRI 1345 infected in mouse J774A1 cells assessed as reduction in bacterial growth at 0.01 ug/ml after 7 days relative to control; assay type: functional, J774.A1; summary of the method: as §2
[26] = test system: Mycobacterium tuberculosis; assay: Antimycobacterial activity against Mycobacterium tuberculosis H37Rv SRI 1345 incubated for 7 days under anaerobic condition measured after 7 days of recovery under gaseous condition by low oxygen recovery assay; assay type: functional

Row | SMILES | IC50 [1] | IC90 [1] | MIC90 [2] | inhibition at 0.63 µg/mL [4] | inhibition (INH) [5] | inhibition at 50 µg/mL [8] | inhibition at 100 µg/mL [9] | inhibition at 25 µg/mL [10] | also measured
1 | NCC[C@H](O)C(=O)N[C@@H]1C[C@H](N)[C@@H](O[C@H]2O[C@H](CN)[C@@H](O)[C@H](O)[C@H]2O)[C@H](O)[C@H]1O[C@H]1O[C@H](CO)[C@@H](O)[C@H](N)[C@H]1O [AMIKACIN] | 0.07 µg/mL (≈ 0.12 µM) | 0.08 µg/mL (≈ 0.137 µM) | 0.16 µM (≈ 0.0937 µg/mL) | 97.3% | 98% | – | – | – | inhibition (INH) [3]: 96%; inhibition at 0.08 µg/mL [6]: 79.8%
2 | N[C@@H]1CONC1=O [CYCLOSERINE] | 12.5 µg/mL (≈ 122 µM) | 13.5 µg/mL (≈ 132 µM) | 25 µM (≈ 2.55 µg/mL) | – | – | 96.3% | 97.7% | 93.9% | inhibition at 12.5 µg/mL [7]: 51%
3 | CC[C@@H](CO)NCCN[C@@H](CC)CO [ETHAMBUTOL] | < 1.56 µg/mL | 32.8 µg/mL (≈ 160 µM) | 12.5 µM (≈ 2.55 µg/mL) | – | – | – | 90% | – | inhibition at 1.56 µg/mL [11]: 69.1%; inhibition at 6.25 µg/mL [12]: 86.6%; inhibition (INH) [13]: 89%; inhibition at 3.13 µg/mL [14]: 84.3%
4 | NNC(=O)c1ccncc1 [ISONIAZID] | 0.18 µg/mL (≈ 1.31 µM) | 0.29 µg/mL (≈ 2.11 µM) | 0.31 µM (≈ 0.0425 µg/mL) | 93.9% | 94% | – | – | – | inhibition at 0.31 µg/mL [15]: 92.9%
5 | CCc1nc(N)nc(N)c1-c1ccc(Cl)cc1 [PYRIMETHAMINE] | 37.4 µg/mL (≈ 150 µM) | 75 µg/mL (≈ 301 µM) | 100 µM (≈ 24.9 µg/mL) | – | – | 69.7% | 95.6% | 26.7% | –
6 | CO[C@H]1/C=C/O[C@@]2(C)Oc3c(C)c(O)c4c(O)c(c(/C=N/N5CCN(C)CC5)c(O)c4c3C2=O)NC(=O)/C(C)=C\C=C\[C@H](C)[C@H](O)[C@@H](C)[C@@H](O)[C@@H](C)[C@H](OC(C)=O)[C@@H]1C [RIFAMPIN] | 0.02 µg/mL (≈ 0.0243 µM) | 0.02 µg/mL (≈ 0.0243 µM) | 0.04 µM (≈ 0.0329 µg/mL) | – | – | – | – | – | MBC [16]: 1.56 µg/mL (≈ 1.9 µM); fold change (FC) [17]: 0.81; inhibition at 0.02 µg/mL [18]: 61.2%; viability at 168 h, 0.01 ug/ml [19]: 94%; MIC [20]: 0.049 µg/mL (≈ 0.0595 µM); inhibition (INH) [21]: 63%; viability at 168 h, 0.1 ug/ml [22]: 93%; fold change (FC) [23]: 1.49; viability at 168 h, 1 ug/ml [24]: 85%; fold change (FC) [25]: 0.98; INH [26]: 0.13 µg/mL
